Consider 22 compounds from ChEMBL document CHEMBL3817802, “Discovery of Benzofuran Derivatives that Collaborate with Insulin-Like Growth Factor 1 (IGF-1) to Promote Neuroprotection” (J Med Chem, 2016).

Bounds are passed on as bounds.

Data set [1] can be described thus: Ratio of drug level in brain to plasma of Sprague-Dawley rat at 0.1 mg/kg, iv by cassette dosing measured at 1 hr by LC/MS/MS analysis. It counts as ADME, organism-based.
A further data set concerns the target CYP2C9 (Homo sapiens, UniProt P11712). Nature of the data set: Inhibition of CYP2C9 in human liver microsomes at 10 uM incubated for 30 mins by HPLC analysis. It counts as ADME. (In general: Liver microsomes are a subcellular fraction often used to study metabolism.)
Data set [2] is described as follows: (§1) Neuroprotective activity against serum starvation-induced cell death in Sprague-Dawley rat primary neural cells assessed as neuronal survival rate incubated for 3 days in presence of 100 ng/ml human recombinant IGF-1 by beta3-tubulin-detecting cell-ELISA relative to control. Type of data set: functional, cell-based. The settings on record: Primary neuron, 72 h. In short, it runs like this: (§2)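 Primary neural cells were taken from rat hippocampal and cerebral cortical tissue and grown 4 days in serum-containing medium. They were then switched to serum-free medium for 3 days, with 100 ng/mL IGF-1 plus test agent, to induce starvation death. Neurons were counted by cell-ELISA for βIII-tubulin immunoreactivity. EC50 was reported with its 95% confidence interval.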

Data set [3] can be described thus: Oral bioavailability in Sprague-Dawley rat at 1 mg/kg by LC/MS/MS analysis. Type of data set: ADME, organism-based. The settings on record: in vivo.
Data set [4] in a line: Metabolic clearance in human liver microsomes at 1 umol/L by LC/MS/MS analysis. As to conditions: read-out: CLH. Type of data set: ADME.
A short description of data set [5]: Neuroprotective activity against serum starvation-induced cell death in Sprague-Dawley rat primary neural cells assessed as neuronal survival rate at 10 uM incubated for 3 days in presence of 100 ng/ml human recombinant IGF-1 by beta3-tubulin-detecting cell-ELISA relative to control. It counts as functional, Primary neuron. In short, it runs like this: (§3)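 Primary neural cells from rat hippocampal and cerebral cortical tissue were grown 4 days in serum-containing medium, then 3 days serum-free to induce death, with or without IGF-1. The line's compound concentration was present during the serum-free phase. Neuron number was estimated by cell-ELISA for βIII-tubulin immunoreactivity. Data are mean ± SEM of four wells.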

A short description of data set [6]: Neuroprotective activity against serum starvation-induced cell death in Sprague-Dawley rat primary neural cells assessed as neuronal survival rate at 1 umol/L incubated for 3 days by beta3-tubulin-detecting cell-ELISA relative to control. It counts as functional, Primary neuron. Summed up:
as §3
For orientation: ELISA stands for enzyme-linked immunosorbent assay.

Data set [7] can be described thus: Neuroprotective activity against serum starvation-induced cell death in Sprague-Dawley rat primary neural cells assessed as neuronal survival rate at 0.33 uM incubated for 3 days in presence of 100 ng/ml human recombinant IGF-1 by beta3-tubulin-detecting cell-ELISA relative to control. It counts as functional, Primary neuron. In short, it runs like this:
as §3

A short description of data set [8]: Neuroprotective activity against serum starvation-induced cell death in Sprague-Dawley rat primary neural cells assessed as neuronal survival rate at 1 umol/L incubated for 3 days in presence of 3 to 100 ng/ml human recombinant IGF-1 by beta3-tubulin-detecting cell-ELISA. Type of data set: functional, Primary neuron. In short, it runs like this: as §3
For another data set, the system named is Primary neuron. The data set is described as §1. It counts as functional, cell-based. In short, it runs like this: as §2
In another data set the test system is HepG2. Nature of the data set: Cytotoxicity against human HepG2 cells assessed as decrease in cellular ATP content at 100 uM after 1 day. Also on record: scale not given: the % may be the effect or the level left. Type of data set: cell-based. The settings on record: hepg2, 24 h.

Sequence of CYP2C9 (P11712 whole entry): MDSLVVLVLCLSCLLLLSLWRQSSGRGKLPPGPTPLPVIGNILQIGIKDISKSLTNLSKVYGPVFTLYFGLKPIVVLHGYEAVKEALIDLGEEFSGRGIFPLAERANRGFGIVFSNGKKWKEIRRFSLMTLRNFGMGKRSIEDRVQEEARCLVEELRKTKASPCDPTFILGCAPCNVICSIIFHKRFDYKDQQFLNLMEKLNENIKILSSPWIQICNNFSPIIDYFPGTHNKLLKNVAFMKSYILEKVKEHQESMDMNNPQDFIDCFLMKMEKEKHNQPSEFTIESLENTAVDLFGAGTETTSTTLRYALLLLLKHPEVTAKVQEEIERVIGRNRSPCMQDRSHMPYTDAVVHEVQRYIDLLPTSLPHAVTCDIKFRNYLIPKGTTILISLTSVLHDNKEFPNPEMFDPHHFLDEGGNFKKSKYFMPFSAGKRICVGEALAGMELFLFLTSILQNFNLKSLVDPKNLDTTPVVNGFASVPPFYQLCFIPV

Consider `COc1ccc(N2CCN(c3c(C)c(C)c4c(c3C)C(=O)C(C)(C)O4)CC2)cc1`, for which the Kp at 1 h in [1] turned out to be 3.4. Moreover, on CYP2C9, the inhibition at 0.5 h, 10 µM is 83.4%. Moreover, the EC50 in data set [2] is 120 nM. Also, the bioavailability in data set [3] was 42.3%.
For the compound `COc1ccc(N2CCN(c3c(C)c(C)c4c(c3C)C[C@@](C)(CO)O4)CC2)cc1`, the EC50 in data set [2] is 700 nM.
In the case of `Cc1c(C)c(N2CCN(c3ccc(Cl)cc3)CC2)c(C)c2c1OC(C)(C)C2`, in data set [2], the EC50 worked out at 660 nM.
As to `COc1ccc(N2CCN(c3c(C)c(C)c4c(c3C)CCO4)CC2)cc1`, in [2], the EC50 came out at 230 nM.
The same measure, in the same setting: the value for `COc1ccc(C2CN(c3c(C)c(C)c4c(c3C)CC(C)(C)O4)CCN2C)cc1` (racemic) was 550 nM.
Turning to `Cc1c(C)c(N2CCN(c3ccc(C#N)cc3)CC2)c(C)c2c1OC(C)(C)C2`, the EC50 in [2] was > 1000 nM.
Consider `COc1ccc(N2CCN(c3c(C)c(C)c4c(c3C)C[C@H](C)O4)CC2)cc1`, for which the EC50 in data set [2] was 460 nM.
Turning to `COc1ccc(N2CCN(c3c(C)c(C)c4c(c3C)C[C@](C)(CO)O4)CC2)cc1`, the 50% effective concentration (EC50) in data set [2] amounted to 630 nM.
In the case of `Cc1c(C)c(N2CCN(c3ccc(F)cc3)CC2)c(C)c2c1OC(C)(C)C2`, in data set [2], the EC50 was found to be 300 nM.
As for `Cc1ccc(N2CCN(c3c(C)c(C)c4c(c3C)CC(C)(C)O4)CC2)cc1`, the microsomal CLint at 1 µM in data set [4] is 30 µL/min/mg. Moreover, the EC50 in data set [2] came to 130 nM.
As to `COc1ccc(N2CCN(c3c(C)c(C)c4c(c3C)CC(C)(C)O4)CC2)cc1OC`, the EC50 in data set [2] was determined as 270 nM.
Regarding `Cc1c(C)c(N2CCNCC2)c(C)c2c1OC(C)(C)C2`, in [5], the Survival was 20%.
Consider `Cc1c(C)c(N2CCN(c3ccccc3)CC2)c(C)c2c1OC(C)(C)C2`, for which the EC50 in [2] came to 380 nM.
As to `COc1ccc(C2CN(c3c(C)c(C)c4c(c3C)CC(C)(C)O4)CCO2)cc1` (racemic), in data set [2], the EC50 stood at 370 nM.
As to `COc1ccc(CN2CCN(c3c(C)c(C)c4c(c3C)CC(C)(C)O4)CC2)cc1`, in data set [2], the EC50 was 680 nM.
With `COc1ccc(N2CCN(c3c(C)c(C)c4c(c3C)CC(C)(C)O4)CC2)cc1`, the results for the “fold change (FC)” value in [6], in data set [7] and in data set [8] were 3, 3 and 6, respectively. In addition, the microsomal CLint at 1 µM in [4] came to 2 µL/min/mg. Also, the Kp at 1 h in data set [1] turned out to be 2.9. Besides, the inhibition at 0.5 h, 10 µM at CYP2C9 was -0.9%. Also, the results for the Activity result in the data set on Primary neuron and with HepG2 were “Dose-dependent effect” and 93.3%, respectively. Further, the EC50 in data set [2] came to 150 nM.
For `COc1ccc(N2CCN(c3c(C)c(C)c4c(c3C)C(=O)C(C)(C)CO4)CC2)cc1`, the inhibition at 0.5 h, 10 µM at CYP2C9 stood at 42.1%. The EC50 in [2] worked out at 510 nM.
For the compound `COc1ccc(N2CCN(c3c(C)c(C)c4c(c3C)C[C@@H](C)O4)CC2)cc1`, in data set [2], the EC50 was 440 nM.
Same read-out and setting: then `COc1ccc(N2CCN(c3c(C)c(C)c4c(c3C)CC(C)(C)O4)CC2)cn1`, with 620 nM.
As to `COc1ccc(N2CCCN(c3c(C)c(C)c4c(c3C)CC(C)(C)O4)CC2)cc1`, in data set [4], the microsomal CLint at 1 µM is 87 µL/min/mg. In data set [2], the EC50 is 76 nM.
Consider `COc1ccc(N2CCN(c3c(C)c(C)c4c(c3C)CC(C)(C)O4)CC2)c(OC)c1`, for which, in data set [2], the EC50 was 390 nM.
`CC(=O)c1ccc(N2CCN(c3c(C)c(C)c4c(c3C)CC(C)(C)O4)CC2)cc1`: in [2], the EC50 turned out to be 150 nM. For the same compound, the Activity in the data set on HepG2 is recorded as 68%.

A word on the Kp: it is tissue or fluid exposure divided by exposure in the circulation. A word on the inhibition: it is the change of the read-out against control, counted positive when it falls. As usually defined, the EC50 is the concentration at which the effect is half-maximal. As a reminder, the bioavailability is the share of a dose that reaches the circulation, judged against a reference dose that is usually intravenous.
